Assay results from ChEMBL document CHEMBL2150974 (J Med Chem, 2012).
Activity calls are given as the source filed them. The rule behind the calls is not given here.

Assays:
[1] = biological target: T1, Mitogen-activated protein kinase 14 (Homo sapiens, UniProt Q16539); assay: Inhibition of p38alpha at 10 uM by immunosorbent based kinase assay
[2] = biological target: RAC-alpha serine/threonine-protein kinase (Homo sapiens) (UniProt P31749); assay: Inhibition of AKT1 at 10 uM
[3] = biological target: T2, Serine/threonine-protein kinase PLK4 (Homo sapiens) (UniProt O00444); assay: Inhibition of SAK at 10 uM
T2 sequence (whole entry): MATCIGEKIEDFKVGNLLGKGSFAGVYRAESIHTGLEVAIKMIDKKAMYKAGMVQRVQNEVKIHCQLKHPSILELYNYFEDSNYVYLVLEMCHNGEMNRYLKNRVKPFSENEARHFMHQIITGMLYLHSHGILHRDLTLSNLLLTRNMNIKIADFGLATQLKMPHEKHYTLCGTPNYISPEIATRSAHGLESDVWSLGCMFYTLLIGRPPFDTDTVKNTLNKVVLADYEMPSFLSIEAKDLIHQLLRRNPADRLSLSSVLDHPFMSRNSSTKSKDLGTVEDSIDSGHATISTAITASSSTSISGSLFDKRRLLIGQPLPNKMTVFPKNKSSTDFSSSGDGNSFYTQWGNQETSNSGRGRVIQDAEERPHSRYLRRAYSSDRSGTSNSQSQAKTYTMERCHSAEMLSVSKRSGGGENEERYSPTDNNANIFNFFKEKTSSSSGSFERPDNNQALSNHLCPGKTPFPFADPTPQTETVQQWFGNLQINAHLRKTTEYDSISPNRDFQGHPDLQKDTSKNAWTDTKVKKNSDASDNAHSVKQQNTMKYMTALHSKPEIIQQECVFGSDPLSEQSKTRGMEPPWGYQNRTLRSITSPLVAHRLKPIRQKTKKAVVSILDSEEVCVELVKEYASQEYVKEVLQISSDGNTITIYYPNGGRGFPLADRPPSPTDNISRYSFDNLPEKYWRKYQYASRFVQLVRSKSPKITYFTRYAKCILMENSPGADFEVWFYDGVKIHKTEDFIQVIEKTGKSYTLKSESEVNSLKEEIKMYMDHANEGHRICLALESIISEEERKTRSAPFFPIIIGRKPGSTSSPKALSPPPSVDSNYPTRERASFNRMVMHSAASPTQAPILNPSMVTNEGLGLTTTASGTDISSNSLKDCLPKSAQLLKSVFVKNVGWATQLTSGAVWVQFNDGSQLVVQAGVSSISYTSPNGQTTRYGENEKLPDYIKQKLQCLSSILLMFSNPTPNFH

[4] = biological target: T3, NUAK family SNF1-like kinase 1 (Homo sapiens) (UniProt O60285); assay: Inhibition of ARK5 at 10 uM
T3 sequence (whole entry): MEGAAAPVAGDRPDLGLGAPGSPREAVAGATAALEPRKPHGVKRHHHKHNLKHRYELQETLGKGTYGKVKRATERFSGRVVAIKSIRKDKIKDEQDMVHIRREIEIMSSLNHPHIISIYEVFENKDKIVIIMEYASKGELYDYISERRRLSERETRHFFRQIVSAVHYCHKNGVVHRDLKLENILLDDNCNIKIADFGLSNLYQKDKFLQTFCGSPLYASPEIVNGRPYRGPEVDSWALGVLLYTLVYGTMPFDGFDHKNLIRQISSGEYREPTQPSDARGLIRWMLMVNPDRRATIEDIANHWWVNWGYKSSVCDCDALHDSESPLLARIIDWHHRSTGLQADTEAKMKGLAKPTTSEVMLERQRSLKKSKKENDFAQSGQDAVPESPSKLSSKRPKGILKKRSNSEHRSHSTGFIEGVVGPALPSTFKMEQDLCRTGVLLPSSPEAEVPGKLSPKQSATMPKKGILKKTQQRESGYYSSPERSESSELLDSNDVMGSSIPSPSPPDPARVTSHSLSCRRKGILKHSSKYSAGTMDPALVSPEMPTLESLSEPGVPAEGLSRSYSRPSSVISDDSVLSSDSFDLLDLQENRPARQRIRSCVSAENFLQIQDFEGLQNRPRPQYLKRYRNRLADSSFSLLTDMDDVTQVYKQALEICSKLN

[5] = biological target: BDNF/NT-3 growth factors receptor (Homo sapiens) (UniProt Q16620); assay: Inhibition of TRKB at 10 uM
[6] = biological target: Aurora kinase B (Homo sapiens) (UniProt Q96GD4); assay: Inhibition of AuroraB at 10 uM
[7] = biological target: Proto-oncogene tyrosine-protein kinase Src (Homo sapiens) (UniProt P12931); assay: Inhibition of SRC at 10 uM
[8] = test system: Serine/threonine-protein kinase B-raf (Homo sapiens), P15056 [V600E]; assay: Inhibition of BRAF V600E mutant at 10 uM
[9] = biological target: Vascular endothelial growth factor receptor 2 (Homo sapiens) (UniProt P35968); assay: Inhibition of VEGFR2 at 10 uM
Sequence of Vascular endothelial growth factor receptor 2 (Homo sapiens) (P35968 whole entry): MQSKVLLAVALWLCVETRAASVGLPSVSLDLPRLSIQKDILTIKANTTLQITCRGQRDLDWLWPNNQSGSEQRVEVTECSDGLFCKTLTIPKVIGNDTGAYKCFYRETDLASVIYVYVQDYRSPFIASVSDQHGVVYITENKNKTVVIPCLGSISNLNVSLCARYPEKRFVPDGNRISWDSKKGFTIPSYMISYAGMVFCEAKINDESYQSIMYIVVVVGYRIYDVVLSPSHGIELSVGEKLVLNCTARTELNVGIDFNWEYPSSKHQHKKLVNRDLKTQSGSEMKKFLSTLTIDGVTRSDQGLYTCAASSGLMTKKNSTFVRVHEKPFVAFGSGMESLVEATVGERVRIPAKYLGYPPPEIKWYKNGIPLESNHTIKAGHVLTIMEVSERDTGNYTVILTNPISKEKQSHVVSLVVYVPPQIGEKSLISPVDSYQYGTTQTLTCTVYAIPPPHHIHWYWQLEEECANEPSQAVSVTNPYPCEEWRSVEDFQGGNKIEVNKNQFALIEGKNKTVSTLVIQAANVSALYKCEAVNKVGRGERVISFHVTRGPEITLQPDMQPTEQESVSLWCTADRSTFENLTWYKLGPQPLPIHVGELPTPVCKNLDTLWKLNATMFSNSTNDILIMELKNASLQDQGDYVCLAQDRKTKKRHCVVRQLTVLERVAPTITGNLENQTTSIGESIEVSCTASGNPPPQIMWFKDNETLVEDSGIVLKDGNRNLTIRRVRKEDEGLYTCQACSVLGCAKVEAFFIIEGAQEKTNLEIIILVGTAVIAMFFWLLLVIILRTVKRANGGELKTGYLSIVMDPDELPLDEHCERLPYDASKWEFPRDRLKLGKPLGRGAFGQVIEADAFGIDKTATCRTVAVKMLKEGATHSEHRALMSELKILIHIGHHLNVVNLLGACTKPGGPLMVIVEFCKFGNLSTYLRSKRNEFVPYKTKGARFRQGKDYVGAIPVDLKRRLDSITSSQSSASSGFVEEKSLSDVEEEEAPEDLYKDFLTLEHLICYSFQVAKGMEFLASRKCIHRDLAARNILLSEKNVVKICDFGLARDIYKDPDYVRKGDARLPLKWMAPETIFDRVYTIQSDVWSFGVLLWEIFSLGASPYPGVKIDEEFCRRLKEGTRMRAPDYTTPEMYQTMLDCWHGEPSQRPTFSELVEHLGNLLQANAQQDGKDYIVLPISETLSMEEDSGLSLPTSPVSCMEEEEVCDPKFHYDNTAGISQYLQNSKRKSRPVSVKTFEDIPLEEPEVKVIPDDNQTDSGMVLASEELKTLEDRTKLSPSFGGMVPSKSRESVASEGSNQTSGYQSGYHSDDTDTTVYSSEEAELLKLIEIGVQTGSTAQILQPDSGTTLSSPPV

[10] = biological target: Insulin receptor (Homo sapiens) (UniProt P06213); assay: Inhibition of INSR at 10 uM
[11] = biological target: Insulin-like growth factor 1 receptor (Homo sapiens) (UniProt P08069); assay: Inhibition of IGF1R at 10 uM
[12] = biological target: Hepatocyte growth factor receptor (Homo sapiens) (UniProt P08581); assay: Inhibition of MET at 10 uM
Sequence of Hepatocyte growth factor receptor (Homo sapiens) (P08581 whole entry): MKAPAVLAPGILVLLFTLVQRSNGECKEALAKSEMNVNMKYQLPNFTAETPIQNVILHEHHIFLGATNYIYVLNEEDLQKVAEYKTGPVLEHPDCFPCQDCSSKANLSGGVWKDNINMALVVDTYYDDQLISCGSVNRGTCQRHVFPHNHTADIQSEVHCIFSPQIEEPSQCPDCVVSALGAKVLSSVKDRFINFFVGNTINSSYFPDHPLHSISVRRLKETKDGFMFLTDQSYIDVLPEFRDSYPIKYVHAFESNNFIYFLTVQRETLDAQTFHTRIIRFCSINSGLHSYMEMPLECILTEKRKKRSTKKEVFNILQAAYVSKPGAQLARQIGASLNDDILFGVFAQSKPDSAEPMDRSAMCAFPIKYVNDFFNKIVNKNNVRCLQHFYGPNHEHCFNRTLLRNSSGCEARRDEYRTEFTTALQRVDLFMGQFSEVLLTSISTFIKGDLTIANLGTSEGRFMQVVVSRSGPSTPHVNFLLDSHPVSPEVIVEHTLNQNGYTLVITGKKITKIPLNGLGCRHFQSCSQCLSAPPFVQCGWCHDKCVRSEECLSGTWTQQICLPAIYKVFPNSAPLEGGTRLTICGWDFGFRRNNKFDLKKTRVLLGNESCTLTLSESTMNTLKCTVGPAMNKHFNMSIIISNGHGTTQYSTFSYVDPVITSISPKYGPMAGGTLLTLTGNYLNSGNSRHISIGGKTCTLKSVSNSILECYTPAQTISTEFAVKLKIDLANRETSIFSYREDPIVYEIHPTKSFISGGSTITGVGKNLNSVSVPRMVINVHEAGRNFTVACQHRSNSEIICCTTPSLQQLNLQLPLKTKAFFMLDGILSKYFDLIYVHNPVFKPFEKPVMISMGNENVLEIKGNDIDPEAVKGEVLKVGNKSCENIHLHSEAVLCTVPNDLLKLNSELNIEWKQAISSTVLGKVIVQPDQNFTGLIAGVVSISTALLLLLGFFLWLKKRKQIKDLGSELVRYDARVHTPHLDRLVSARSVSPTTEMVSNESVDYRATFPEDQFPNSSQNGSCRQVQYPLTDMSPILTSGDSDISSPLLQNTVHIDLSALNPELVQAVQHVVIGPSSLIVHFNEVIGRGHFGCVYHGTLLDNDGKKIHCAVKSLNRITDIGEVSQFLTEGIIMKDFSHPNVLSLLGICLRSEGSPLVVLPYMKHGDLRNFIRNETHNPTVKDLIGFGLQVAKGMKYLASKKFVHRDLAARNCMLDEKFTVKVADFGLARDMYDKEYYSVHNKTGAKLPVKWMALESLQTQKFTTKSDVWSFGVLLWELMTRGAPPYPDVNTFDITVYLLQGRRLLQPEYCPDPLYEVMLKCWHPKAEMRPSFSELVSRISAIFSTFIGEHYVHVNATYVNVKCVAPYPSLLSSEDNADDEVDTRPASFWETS

[13] = biological target: Focal adhesion kinase 1 (Homo sapiens) (UniProt Q05397); assay: Inhibition of FAK at 10 uM
[14] = biological target: Serine/threonine-protein kinase PLK1 (Homo sapiens) (UniProt P53350); assay: Inhibition of PLK1 at 10 uM
[15] = biological target: Tyrosine-protein kinase receptor UFO (Homo sapiens) (UniProt P30530); assay: Inhibition of AXL at 10 uM
[16] = biological target: Serine/threonine-protein kinase N1 (Homo sapiens) (UniProt Q16512); assay: Inhibition of PRK1 at 10 uM
Sequence of Serine/threonine-protein kinase N1 (Homo sapiens) (Q16512 2-942 limits assumed): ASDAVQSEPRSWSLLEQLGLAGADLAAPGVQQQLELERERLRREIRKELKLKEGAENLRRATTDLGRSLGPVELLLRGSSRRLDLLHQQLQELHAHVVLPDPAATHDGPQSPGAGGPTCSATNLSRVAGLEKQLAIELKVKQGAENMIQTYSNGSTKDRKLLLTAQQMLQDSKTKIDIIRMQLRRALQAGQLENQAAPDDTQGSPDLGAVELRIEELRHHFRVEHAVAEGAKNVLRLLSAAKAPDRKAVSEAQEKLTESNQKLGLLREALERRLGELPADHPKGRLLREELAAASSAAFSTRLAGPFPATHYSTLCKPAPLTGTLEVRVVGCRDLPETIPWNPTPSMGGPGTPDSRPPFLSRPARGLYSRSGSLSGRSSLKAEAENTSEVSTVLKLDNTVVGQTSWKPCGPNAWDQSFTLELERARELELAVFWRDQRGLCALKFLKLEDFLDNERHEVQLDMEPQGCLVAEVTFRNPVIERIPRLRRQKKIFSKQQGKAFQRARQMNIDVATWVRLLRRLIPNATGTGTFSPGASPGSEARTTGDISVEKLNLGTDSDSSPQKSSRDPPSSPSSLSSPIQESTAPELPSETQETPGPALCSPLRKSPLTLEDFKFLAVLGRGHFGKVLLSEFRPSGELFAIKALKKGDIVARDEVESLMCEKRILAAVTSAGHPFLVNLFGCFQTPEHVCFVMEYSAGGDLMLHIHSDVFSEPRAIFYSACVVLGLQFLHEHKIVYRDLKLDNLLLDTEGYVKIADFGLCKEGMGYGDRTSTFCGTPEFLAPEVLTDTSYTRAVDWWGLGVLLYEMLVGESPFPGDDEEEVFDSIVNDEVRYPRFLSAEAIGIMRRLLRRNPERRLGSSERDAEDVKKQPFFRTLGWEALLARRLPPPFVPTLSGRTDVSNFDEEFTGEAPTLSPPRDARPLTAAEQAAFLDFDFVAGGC

[17] = biological target: Casein kinase II subunit alpha (Homo sapiens) (UniProt P68400); assay: Inhibition of CK2alpha1 at 10 uM
Sequence of Casein kinase II subunit alpha (Homo sapiens) (P68400 whole entry, looked up): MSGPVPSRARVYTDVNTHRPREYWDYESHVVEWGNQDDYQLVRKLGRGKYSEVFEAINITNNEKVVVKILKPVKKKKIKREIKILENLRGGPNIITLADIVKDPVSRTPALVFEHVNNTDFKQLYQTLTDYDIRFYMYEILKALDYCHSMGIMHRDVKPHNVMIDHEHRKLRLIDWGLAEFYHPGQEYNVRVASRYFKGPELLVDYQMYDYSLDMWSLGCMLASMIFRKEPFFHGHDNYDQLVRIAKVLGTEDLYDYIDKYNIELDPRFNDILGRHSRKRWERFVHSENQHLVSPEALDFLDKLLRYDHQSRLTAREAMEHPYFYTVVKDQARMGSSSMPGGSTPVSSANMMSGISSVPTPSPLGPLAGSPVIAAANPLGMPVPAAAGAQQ

[18] = biological target: T1, Mitogen-activated protein kinase 14; assay: Inhibition of p38alpha by immunosorbent based kinase assay
[19] = biological target: T1, Mitogen-activated protein kinase 14; assay: Inhibition of p38alpha-dependent TNFalpha production in human whole blood at 100 uM
Summary of the method: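 Freshly drawn human whole blood, used diluted so that serum albumin and other plasma proteins are present; inhibition of TNF-α release from the blood's immune cells measured.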

[20] = biological target: T1, Mitogen-activated protein kinase 14; assay: Inhibition of p38alpha-dependent TNFalpha production in human whole blood

T1 sequence (Q16539 whole entry): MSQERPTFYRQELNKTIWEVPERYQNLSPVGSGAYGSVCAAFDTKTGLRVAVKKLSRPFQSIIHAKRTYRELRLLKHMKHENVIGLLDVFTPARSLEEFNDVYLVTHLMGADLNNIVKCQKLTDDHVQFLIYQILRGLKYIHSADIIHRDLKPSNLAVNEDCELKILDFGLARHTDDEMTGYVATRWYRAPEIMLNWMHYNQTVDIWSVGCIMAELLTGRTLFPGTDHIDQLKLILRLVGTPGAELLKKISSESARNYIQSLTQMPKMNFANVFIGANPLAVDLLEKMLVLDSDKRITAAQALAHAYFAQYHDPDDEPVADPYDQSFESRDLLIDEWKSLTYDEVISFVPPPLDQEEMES
Sequence of RAC-alpha serine/threonine-protein kinase (Homo sapiens) (P31749 whole entry): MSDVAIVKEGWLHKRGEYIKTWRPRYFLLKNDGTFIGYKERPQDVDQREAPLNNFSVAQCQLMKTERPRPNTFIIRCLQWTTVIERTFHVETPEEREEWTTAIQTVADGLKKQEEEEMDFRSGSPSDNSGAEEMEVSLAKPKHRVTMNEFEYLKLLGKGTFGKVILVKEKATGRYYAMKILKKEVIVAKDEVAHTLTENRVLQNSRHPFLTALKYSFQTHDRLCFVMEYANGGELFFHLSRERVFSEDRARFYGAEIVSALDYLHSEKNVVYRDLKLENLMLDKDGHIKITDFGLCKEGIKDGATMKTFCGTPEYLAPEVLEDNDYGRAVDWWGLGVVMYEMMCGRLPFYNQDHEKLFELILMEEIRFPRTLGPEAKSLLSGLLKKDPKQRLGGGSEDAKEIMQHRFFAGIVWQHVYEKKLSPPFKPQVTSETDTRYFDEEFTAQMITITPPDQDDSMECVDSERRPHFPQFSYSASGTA

Compound	inhibition [1] [%]	inhibition [2]	inhibition [3]	inhibition [4]	inhibition [5]	inhibition [6]	inhibition [7]	inhibition [8]	inhibition [9]	inhibition [10]	inhibition [11]	inhibition [12]	inhibition [13]	inhibition [14]	inhibition [15]	inhibition [16]	inhibition [17]	IC50 [18] [nM]	inhibition [19] [%]	IC50 [20] [µM]
COc1ccc2c(c1)C(=O)c1ccc(-c3ccccc3)cc1CC2	32	inactive	inactive	inactive	inactive	inactive	inactive	inactive	inactive	inactive	inactive	inactive	inactive	inactive	inactive	inactive	inactive			
COc1ccc2ccc3cc(Nc4ccc(F)cc4F)ccc3c(=O)c2c1	21	inactive	inactive	inactive	inactive	inactive	inactive	inactive	inactive	inactive	inactive	inactive	inactive	inactive	inactive	inactive	inactive			
CC1(C)OC[C@H](COc2cccc3c2CCc2cc(Nc4ccccc4N)ccc2C3=O)O1		inactive	inactive	inactive	inactive	inactive	inactive	inactive	inactive	inactive	inactive	inactive	inactive	inactive	inactive	inactive	inactive	1040		158
O=C1c2ccc(Nc3ccc(F)cc3F)cc2CCc2c(OCCN3CCOCC3)cccc21		inactive	inactive	inactive	inactive	inactive	inactive	inactive	inactive	inactive	inactive	inactive	inactive	inactive	inactive	inactive	inactive	30		200

The remaining lines, values ahead:

inhibition [1] [%]	inhibition [2]	inhibition [3]	inhibition [4]	inhibition [5]	inhibition [6]	inhibition [7]	inhibition [8]	inhibition [9]	inhibition [10]	inhibition [11]	inhibition [12]	inhibition [13]	inhibition [14]	inhibition [15]	inhibition [16]	inhibition [17]	IC50 [18] [nM]	inhibition [19] [%]	IC50 [20] [µM]	Compound
	inactive	inactive	inactive	inactive	inactive	inactive	inactive	inactive	inactive	inactive	inactive	inactive	inactive	inactive	inactive	inactive	440	40		CC1(C)OC[C@H](COc2cccc3c2CCc2cc(Nc4ccc(F)cc4F)ccc2C3=O)O1
	inactive	inactive	inactive	inactive	inactive	inactive	inactive	inactive	inactive	inactive	inactive	inactive	inactive	inactive	inactive	inactive	20		170	CC1(C)OC[C@H](COc2ccc3c(c2)CCc2cc(Nc4ccc(F)cc4F)ccc2C3=O)O1
